Blank lines part the entries; values can stand above or below the compound they belong to. Calls of active or inactive are those of the source. The rule behind the calls is not given here. *1 amine or outer side, *2 acyl side, *3 side chain or, on linkers, in order; H or OH if unused. Where a SMILES comes first, the peptide text is derived from it. Bridges are numbered along the chain shown (N, C = ends). TBMB = c1c(C[*:1])cc(C[*:3])cc1C[*:2]
Assays:
Coagulation factor X = Coagulation factor X (Homo sapiens, UniProt P00742); assay: Inhibition of recombinant human C-terminal 10His-tagged factor Xa (24 to 488 residues) expressed in baculovirus derived insect sf21 cells using fluorogenic Mca-RPKPVE-Nval-WRK(Dnp)-NH2 peptide as substrate by fluorescence based assay
Method in brief: (§1)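 Human serine proteases were assayed with substrates and conditions set by each supplier's recommendations. Peptides were first screened at 50 μM. Where inhibition was detected, Ki was determined from activity across peptide concentrations using a tight-binding rate equation.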

Rattus norvegicus [1] = assay: Antiinflammatory activity in Sprague-Dawley rat carrageenan-induced paw edema model assessed as inhibition of paw edema AUC (0 to 2 hrs) at 10 to 30 mg/kg, ip pretreated for 15 mins followed by carrageenan challenge; format: functional, organism-based
Method in brief: (§2)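 Male Sprague-Dawley rats received peptide IP (30, 10 or 3 mg/kg), or indomethacin IP at 5 mg/kg, 15 min before subplantar carrageenan. Paw volume was followed over time against a vehicle group.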

Oryctolagus cuniculus = species on record: Oryctolagus cuniculus; assay: Inhibition of plasma kallikrein in rabbit plasma using HMWK as substrate assessed as suppression of kaolin-activated protein induced bradykinin release at 2 uM preincubated for 15 mins followed by substrate addition measured after 15 min by ELISA
Prothrombin = Prothrombin (Homo sapiens, UniProt P00734); assay: Inhibition of recombinant human alpha thrombin using fluorogenic peptide as substrate by fluorescence based assay
Method in brief: (§3)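 Panel of human serine proteases. Substrates and assay conditions followed each supplier's recommendations. Peptides were first screened at 50 μM. Where inhibition was detectable, hydrolytic activity was measured across a range of peptide concentrations. Ki was obtained by fitting to the tight-binding inhibitor rate equation.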

Mus musculus = assay: Antidiabetic activity in STZ-induced diabetic C57BL/6J mouse model assessed as reduction in retinal vascular permeability at 100 ug administered 4 times via ivt measured at 8 weeks post diabetes onset relative to control; format: functional
Method in brief: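 Diabetes was induced with STZ in male C57BL/6J mice. Peptide was given as repeated intravitreal injections (4 × 100 μg). Retinal permeability was read as FITC-BSA extravasation 8 weeks after diabetes onset and compared with vehicle-treated diabetic mice. The anti-VEGFR2 antibody DC101 (6.2 μg/eye, single dose) served as positive control.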

Rattus norvegicus [2] = assay: Antiinflammatory activity in ip dosed Sprague-Dawley rat carrageenan-induced paw edema model assessed as inhibition of edema pretreated for 15 mins followed by carrageenan challenge measured up to 6 hrs; format: functional, organism-based; method in brief: as §2
[3] = target: T1, Complement C1s subcomponent (Homo sapiens, UniProt P09871); assay: Inhibition of recombinant human C-terminal 6His-tagged complement component C1s (1 to 688 residues) expressed in mouse NS0 cells using fluorogenic Z-Lys-SBzl peptide as substrate after 5 mins by fluorescence based assay; method in brief: as §1
T1 sequence (P09871 whole entry): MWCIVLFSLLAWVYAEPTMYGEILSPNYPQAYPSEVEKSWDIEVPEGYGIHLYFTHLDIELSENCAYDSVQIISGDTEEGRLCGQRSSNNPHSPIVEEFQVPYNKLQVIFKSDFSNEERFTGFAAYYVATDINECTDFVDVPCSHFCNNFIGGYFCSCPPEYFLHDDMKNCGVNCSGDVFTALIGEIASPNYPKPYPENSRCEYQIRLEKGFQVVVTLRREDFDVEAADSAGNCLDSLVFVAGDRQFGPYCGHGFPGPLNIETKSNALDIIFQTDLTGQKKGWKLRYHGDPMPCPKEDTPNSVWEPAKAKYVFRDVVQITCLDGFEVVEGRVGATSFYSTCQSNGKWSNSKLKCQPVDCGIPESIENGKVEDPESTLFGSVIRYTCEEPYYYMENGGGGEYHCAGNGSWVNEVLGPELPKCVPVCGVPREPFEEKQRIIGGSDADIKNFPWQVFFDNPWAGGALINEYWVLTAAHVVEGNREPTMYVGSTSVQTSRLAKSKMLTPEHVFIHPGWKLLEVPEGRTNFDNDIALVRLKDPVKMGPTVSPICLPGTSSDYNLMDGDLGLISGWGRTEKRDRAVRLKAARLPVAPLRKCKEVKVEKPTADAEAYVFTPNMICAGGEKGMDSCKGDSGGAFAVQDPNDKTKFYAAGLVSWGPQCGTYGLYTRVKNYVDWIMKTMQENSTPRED

Kallikrein-6 = Kallikrein-6 (Homo sapiens, UniProt Q92876); assay: Inhibition of recombinant human C-terminal His-tagged KLK6 isoform 1 (1 to 244 residues) expressed in HEK293 cells using fluorogenic Boc-QARAMC peptide as substrate by fluorescence based assay; method in brief: as §1
Cathepsin G = target: T2, Cathepsin G (Homo sapiens, UniProt P08311); assay: Inhibition of recombinant human Cathepsin-G; method in brief: as §3
T2 sequence (P08311 whole entry): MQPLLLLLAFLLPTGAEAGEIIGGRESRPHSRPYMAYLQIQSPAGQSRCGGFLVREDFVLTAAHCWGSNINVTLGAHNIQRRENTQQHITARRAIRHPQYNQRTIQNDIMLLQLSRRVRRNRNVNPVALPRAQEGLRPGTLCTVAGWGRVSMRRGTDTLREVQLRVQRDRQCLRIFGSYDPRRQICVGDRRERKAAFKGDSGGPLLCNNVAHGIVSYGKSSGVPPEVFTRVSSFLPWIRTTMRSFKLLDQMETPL

(UniProt A0A8D1M4K5) = assay: Inhibition of pig plasma kallikrein using fluorogenic H-Pro-Phe-Arg-AMC peptide as substrate preincubated for 15 mins followed by substrate addition measured by fluorescence-based assay; set-up: species or system Sus scrofa; conditions: read-out: Ki(app)
Plasma [4] = assay: Drug metabolism in rat plasma assessed as (5R,8S,11S,14S,17S,20S,23R)-29-[[(2R)-2-acetamido-3-[[(1S)-2-hydroxy-1-(hydroxymethyl)-2-oxo-ethyl]amino]-3-oxo-propyl]sulfanylmethyl]-5-amino-14-(3-amino-3-oxo-propyl)-17-(carboxymethyl)-11-(1H-imidazol-5-ylmethyl)-8,20-diisobutyl-6,9,12,15,18,21-hexaoxo-3,25-dithia-7,10,13,16,19,22-hexazabicyclo[25.3.1]hentriaconta-1(31),27,29-triene-23-carboxylic acid metabolite formation at 50 uM after 18 hrs by MALDI-TOF analysis; format: ADME, cell-free
Method in brief: (§4)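 Peptide from a 1 mM DMSO stock was diluted to 50 μM in citrated mouse, rat or human plasma and incubated at 37 °C for up to 2 days. Samples taken at time points were quenched in 1:1 acetonitrile/methanol and centrifuged. The supernatant was mixed with ammonium bicarbonate in acetonitrile/water, and parent peptide and metabolites were detected by MALDI-TOF.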

[5] = Half life in mouse plasma at 4 uM measured up to 24 hrs by LC-MS/MS analysis; format: ADME, cell-free
Method in brief: (§5)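 Peptide from a 0.16 mM DMSO stock was added to human, rat or mouse plasma (final 4 μM) or to homogenized human vitreous (final 1 μM), with internal standard. Samples were incubated at 37 °C for up to 24 h and extracted with water/acetonitrile/methanol 1:3:3.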

Plasma [6] = assay: Drug metabolism in human plasma assessed as deltaH7Q6 metabolite formation at 50 uM after 18 hrs by MALDI-TOF analysis; format: ADME, cell-free; method in brief: as §4
Plasma kallikrein [7] = target: Plasma kallikrein (Homo sapiens, UniProt P03952); assay: Inhibition of human plasma kallikrein using fluorogenic H-Pro-Phe-Arg-AMC peptide as substrate preincubated for 15 mins followed by substrate addition measured by fluorescence-based assay; conditions: read-out: Ki(app)
[8] = Half life in human vitreous humor at 1 uM measured up to 24 hrs by LC-MS/MS analysis; format: ADME, tissue-based; method in brief: as §5
Plasma kallikrein [9] = target: Plasma kallikrein (Rattus norvegicus, UniProt P14272); assay: Inhibition of recombinant Sprague-Dawley rat plasma kallikrein using fluorogenic H-Pro-Phe-Arg-AMC peptide as substrate preincubated for 15 mins followed by substrate addition measured by fluorescence-based assay; conditions: read-out: Ki(app)
[10] = Half life in rat plasma at 4 uM measured up to 24 hrs by LC-MS/MS analysis; format: ADME, cell-free; method in brief: as §5
Plasma [11] = assay: Drug metabolism in rat plasma assessed as (5R,8S,11S,14S,17S,20S,23R)-29-[[(2R)-2-acetamido-3-[[(1S)-1-(hydroxymethyl)-2-[[(1S)-2-[(2S)-2-[[(1S)-2-hydroxy-1-methyl-2-oxo-ethyl]carbamoyl]pyrrolidin-1-yl]-1-(1H-indol-3-ylmethyl)-2-oxo-ethyl]amino]-2-oxo-ethyl]amino]-3-oxo-propyl]sulfanylmethyl]-5-amino-14-(3-amino-3-oxo-propyl)-17-(carboxymethyl)-11-(1H-imidazol-5-ylmethyl)-8,20-diisobutyl-6,9,12,15,18,21-hexaoxo-3,25-dithia-7,10,13,16,19,22-hexazabicyclo[25.3.1]hentriaconta-1(31),27,29-triene-23-carboxylic acid metabolite formation at 50 uM after 18 hrs by MALDI-TOF analysis; format: ADME, cell-free; method in brief: as §4
[12] = Plasma clearance in Sprague-Dawley rat at 10 mg/kg, iv administered as infusion over 1 hr measured up to 240 mins post dose by LC-MS/MS analysis; format: ADME, organism-based
Method in brief: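 Groups of 2 male Sprague-Dawley rats; 10 mg/kg infused into the jugular vein over 1 h. Serial blood drawn via tail-vein cannulae at 5–240 min into EDTA tubes and processed to plasma. Plasma assayed by LC-MS/MS against a 16–4000 ng/mL calibration line in control rat plasma.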

Plasma [13] = assay: Drug metabolism in human plasma assessed as deltaLeu6 metabolite formation at 50 uM after 18 hrs by MALDI-TOF analysis; format: ADME, cell-free; method in brief: as §4
[14] = Half life in human plasma at 4 uM measured up to 24 hrs by LC-MS/MS analysis; format: ADME, cell-free; method in brief: as §5
Plasma [15] = assay: Drug metabolism in human plasma assessed as deltaL6H7Q6 metabolite formation at 50 uM after 18 hrs by MALDI-TOF analysis; format: ADME, cell-free; method in brief: as §4
Plasma [16] = assay: Drug metabolism in rat plasma assessed as (5R,8S,11S,14S,17S,20S,23R)-29-[[(2R)-2-acetamido-3-hydroxy-3-oxo-propyl]sulfanylmethyl]-5-amino-14-(3-amino-3-oxo-propyl)-17-(carboxymethyl)-11-(1H-imidazol-5-ylmethyl)-8,20-diisobutyl-6,9,12,15,18,21-hexaoxo-3,25-dithia-7,10,13,16,19,22-hexazabicyclo[25.3.1]hentriaconta-1(31),27,29-triene-23-carboxylic acid metabolite formation at 50 uM after 18 hrs by MALDI-TOF analysis; format: ADME, cell-free; method in brief: as §4
[17] = Inhibition of rabbit plasma kallikrein using fluorogenic H-Pro-Phe-Arg-AMC peptide as substrate preincubated for 15 mins followed by substrate addition measured by fluorescence-based assay; set-up: species or system Oryctolagus cuniculus; conditions: read-out: Ki(app)
Method in brief: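 Assays ran at 25 °C in 50 mM Tris-HCl, 250 mM NaCl, 1.5 μM BSA, pH 7.5. PKal (nominal 1–2 nM) was preincubated 15 min with serially diluted peptide. […] Human PKal was purified from plasma; rat PKal was made in-house or bought; other species were purified in-house from kaolin-activated plasma.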

Ki (Coagulation factor X): > 50 µM
inhibition (Oryctolagus cuniculus): inactive
Ki (Prothrombin): > 50 µM
Ki [3]: > 50 µM
Ki (Kallikrein-6): > 50 µM
Ki (Cathepsin G): > 50 µM
SMILES: CC(=O)N[C@H]1CSCc2cc3cc(c2)CSC[C@@H](NC(=O)[C@H](CCCCNC(=N)N)NC(=O)[C@H](Cc2ccc(O)cc2)NC(=O)C2CCN2C(=O)[C@H](Cc2ccccc2)NC(=O)[C@H](CO)NC1=O)C(=O)N[C@@H](C)CN[C@@H](Cc1cnc[nH]1)C(=O)N[C@@H](CCC(N)=O)C(=O)N[C@@H](CC(=O)O)C(=O)N[C@@H](CC(C)C)C(=O)N[C@H](C(=O)O)CSC3 (some centres undefined)
inhibition (Rattus norvegicus [1]): Active
inhibition (Mus musculus): inactive
inhibition (Rattus norvegicus [2]): Dose-dependent effect

Ki ((UniProt A0A8D1M4K5)): 0.0036 µM
Drug metabolism (Plasma [4]): Metabolite_Detected
half-life at 4 µM [5]: 1.5 h
Drug metabolism (Plasma [6]): Metabolite_Detected
Ki (Plasma kallikrein [7]): 0.00015 µM
half-life at 1 µM [8]: > 24 h
Ki (Plasma kallikrein [9]): 0.002 µM
half-life at 4 µM [10]: 2.8 h
Drug metabolism (Plasma [11]): Metabolite_Detected
clearance [12]: 156 mL/min/kg
Drug metabolism (Plasma [13]): Metabolite_Detected
half-life at 4 µM [14]: 7 h
Drug metabolism (Plasma [15]): Metabolite_Detected
Drug metabolism (Plasma [16]): Metabolite_Detected
Ki [17]: 0.01 µM
SMILES: CC(=O)N[C@H]1CSCc2cc3cc(c2)CSC[C@H](NC(=O)[C@H](CCCNC(=N)N)NC(=O)[C@H](C)NC(=O)[C@@H]2CCCN2C(=O)[C@H](Cc2c[nH]c4ccccc24)NC(=O)[C@H](CO)NC1=O)C(=O)N[C@@H](CC(C)C)C(=O)N[C@@H](Cc1cnc[nH]1)C(=O)N[C@@H](CCC(N)=O)C(=O)N[C@@H](CC(=O)O)C(=O)N[C@@H](CC(C)C)C(=O)N[C@H](C(=O)O)CSC3 (Ac-CSWPARCLHQDLC-OH; linker 1-7-13 via TBMB)

Source: ChEMBL document CHEMBL4033799, “Stable and Long-Lasting, Novel Bicyclic Peptide Plasma Kallikrein Inhibitors for the Treatment of Diabetic Macular Edema” (J Med Chem, 2018)
